ChEMBL document CHEMBL1833827, “Synthesis and anticandidal activity of new triazolothiadiazine derivatives” (Eur J Med Chem, 2011)
In brackets after ≈: the same amount, converted by molar mass.

Assays:
Nakaseomyces glabratus [1] = test: Antifungal activity against Candida glabrata clinical isolate (Osmangazi university) by NCCLS M27-A2 microbroth dilution method; type: functional
Candida albicans [2] = test: Antifungal activity against Candida albicans NRRL Y-12983 by NCCLS M27-A2 microbroth dilution method; type: functional
Candida albicans [3] = test: Antifungal activity against Candida albicans ATCC 90028 by NCCLS M27-A2 microbroth dilution method; type: functional
Candida tropicalis = test: Antifungal activity against Candida tropicalis NRRL Y-12968 by NCCLS M27-A2 microbroth dilution method; type: functional
Candida albicans [4] = test: Antifungal activity against Candida albicans clinical isolate by NCCLS M27-A2 microbroth dilution method; type: functional
Candida parapsilosis = test: Antifungal activity against Candida parapsilosis NRRL Y-12696 by NCCLS M27-A2 microbroth dilution method; type: functional; settings: Lodderomyces parapsilosis
Pichia kudriavzevii = test: Antifungal activity against Candida krusei NRRL Y-7179 by NCCLS M27-A2 microbroth dilution method; type: functional
NIH3T3 = test: Cytotoxicity against mouse NIH/3T3 cells after 24 hrs by MTT assay; type: cell-based; settings: NIH3T3, 24 h
Procedure, shortened: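 NIH/3T3 mouse fibroblasts (ATCC) grown in DMEM with 10% fetal calf serum, penicillin and streptomycin at 37 °C in 5% CO2. Cells were seeded at 2 × 10^4 cells/mL and preincubated 24 h. Compounds went from DMSO stocks diluted in medium (final DMSO <0.1%) at 0.5–500 µg/mL for 24 h. MTT was added at 0.5 mg/mL final for 4 h at 37 °C. Formazan was dissolved in DMSO and read at 540 nm. Triplicate wells per concentration. IC50 is the concentration reducing absorbance to 50% of control, reported as mean ± SD.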

Nakaseomyces glabratus [5] = test: Antifungal activity against Candida glabrata clinical isolate (Anadolu university) by NCCLS M27-A2 microbroth dilution method; type: functional

MIC (Nakaseomyces glabratus [1]) [µg/mL]	MIC (Candida albicans [2]) [µg/mL]	MIC (Candida albicans [3]) [µg/mL]	MIC (Candida tropicalis) [µg/mL]	MIC (Candida albicans [4]) [µg/mL]	MIC (Candida parapsilosis) [µg/mL]	MIC (Pichia kudriavzevii) [µg/mL]	MIC (Nakaseomyces glabratus [5]) [µg/mL]	SMILES	IC50 (NIH3T3) [µg/mL]
90 (≈ 249 µM)	40 (≈ 111 µM)	40 (≈ 111 µM)	90 (≈ 249 µM)	180 (≈ 499 µM)	20 (≈ 55.4 µM)	370 (≈ 1030 µM)	40 (≈ 111 µM)	Clc1ccc(C2=Nn3c(CCC4CCCCC4)nnc3SC2)cc1	103 (≈ 285 µM)
90 (≈ 236 µM)	750 (≈ 1970 µM)	90 (≈ 236 µM)	90 (≈ 236 µM)	90 (≈ 236 µM)	40 (≈ 105 µM)	180 (≈ 472 µM)	90 (≈ 236 µM)	O=[N+]([O-])c1ccc(C2=Nn3c(CCc4ccc(O)cc4)nnc3SC2)cc1	307 (≈ 804 µM)
90 (≈ 264 µM)	90 (≈ 264 µM)	180 (≈ 529 µM)	750 (≈ 2200 µM)	90 (≈ 264 µM)	370 (≈ 1090 µM)	180 (≈ 529 µM)	180 (≈ 529 µM)	Cc1ccc(C2=Nn3c(CCC4CCCCC4)nnc3SC2)cc1	198 (≈ 582 µM)
750 (≈ 2020 µM)	1500 (≈ 4040 µM)	750 (≈ 2020 µM)	750 (≈ 2020 µM)	750 (≈ 2020 µM)	370 (≈ 998 µM)	750 (≈ 2020 µM)	750 (≈ 2020 µM)	Oc1ccc(CCc2nnc3n2N=C(c2ccc(Cl)cc2)CS3)cc1	86.7 (≈ 234 µM)
1500 (≈ 4230 µM)	1500 (≈ 4230 µM)	1500 (≈ 4230 µM)	1500 (≈ 4230 µM)	180 (≈ 508 µM)	1500 (≈ 4230 µM)	180 (≈ 508 µM)	370 (≈ 1040 µM)	Oc1ccc(CCc2nnc3n2N=C(c2ccc(F)cc2)CS3)cc1	367 (≈ 1030 µM)
90 (≈ 276 µM)	180 (≈ 551 µM)	90 (≈ 276 µM)	180 (≈ 551 µM)	90 (≈ 276 µM)	370 (≈ 1130 µM)	180 (≈ 551 µM)	90 (≈ 276 µM)	c1ccc(C2=Nn3c(CCC4CCCCC4)nnc3SC2)cc1	433 (≈ 1330 µM)
750 (≈ 2140 µM)	1500 (≈ 4280 µM)	750 (≈ 2140 µM)	1500 (≈ 4280 µM)	750 (≈ 2140 µM)	370 (≈ 1060 µM)	370 (≈ 1060 µM)	750 (≈ 2140 µM)	Cc1ccc(C2=Nn3c(CCc4ccc(O)cc4)nnc3SC2)cc1	400 (≈ 1140 µM)
370 (≈ 1070 µM)	90 (≈ 261 µM)	90 (≈ 261 µM)	750 (≈ 2180 µM)	370 (≈ 1070 µM)	370 (≈ 1070 µM)	90 (≈ 261 µM)	90 (≈ 261 µM)	Fc1ccc(C2=Nn3c(CCC4CCCCC4)nnc3SC2)cc1	106 (≈ 308 µM)
40 (≈ 119 µM)	370 (≈ 1100 µM)	80 (≈ 238 µM)	90 (≈ 268 µM)	90 (≈ 268 µM)	180 (≈ 535 µM)	370 (≈ 1100 µM)	180 (≈ 535 µM)	Oc1ccc(CCc2nnc3n2N=C(c2ccccc2)CS3)cc1	31.6 (≈ 93.9 µM)
90 (≈ 242 µM)	90 (≈ 242 µM)	90 (≈ 242 µM)	180 (≈ 485 µM)	90 (≈ 242 µM)	180 (≈ 485 µM)	180 (≈ 485 µM)	90 (≈ 242 µM)	O=[N+]([O-])c1ccc(C2=Nn3c(CCC4CCCCC4)nnc3SC2)cc1	210 (≈ 565 µM)

SMILES	MIC (Nakaseomyces glabratus [1]) [µg/mL]	MIC (Candida albicans [2]) [µg/mL]	MIC (Candida albicans [3]) [µg/mL]	MIC (Candida tropicalis) [µg/mL]	MIC (Candida albicans [4]) [µg/mL]	MIC (Candida parapsilosis) [µg/mL]	MIC (Pichia kudriavzevii) [µg/mL]	MIC (Nakaseomyces glabratus [5]) [µg/mL]	IC50 (NIH3T3) [µg/mL]
CC(=O)N1CCN(c2ccc(OCC3COC(Cn4ccnc4)(c4ccc(Cl)cc4Cl)O3)cc2)CC1 (stereo not drawn) [KETOCONAZOLE]	15 (≈ 28.2 µM)	15 (≈ 28.2 µM)	30 (≈ 56.5 µM)	3 (≈ 5.65 µM)	30 (≈ 56.5 µM)	7 (≈ 13.2 µM)	3 (≈ 5.65 µM)	7 (≈ 13.2 µM)	–
